Measured values as given in ChEMBL document CHEMBL1124559, “Synthesis and antiviral activity of the enantiomeric forms of carba-5-iodo-2'-deoxyuridine and carba-(E)-5-(2-bromovinyl)-2'-deoxyuridine” (1989).
In brackets after ≈: the same amount, converted by molar mass.

How the values were obtained:
Type in all cases: functional
Oryctolagus cuniculus [1] = organism: Oryctolagus cuniculus; assay: Antiviral activity against F strain of herpes simplex virus-1 in primary rabbit kidney cell cultures
In short: (§1)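 Confluent cell monolayers in microtiter trays infected with 100 CCID50 of virus (1 CCID50 = dose infecting 50% of cultures); after 1 h adsorption, residual virus removed and cultures incubated with varying compound concentrations. Cytopathogenicity scored once complete in untreated infected controls; value is concentration reducing virus-induced cytopathogenicity by 50%, averaged over three to four separate experiments.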

Oryctolagus cuniculus [2] = organism: Oryctolagus cuniculus; assay: Antiviral activity against G strain of herpes simplex virus-2 in primary rabbit kidney cell cultures; in short: as §1
Oryctolagus cuniculus [3] = organism: Oryctolagus cuniculus; assay: Antiviral activity against KOS strain of herpes simplex virus-1 in primary rabbit kidney cell cultures; in short: as §1
Oryctolagus cuniculus [4] = organism: Oryctolagus cuniculus; assay: Antiviral activity against McIntyre strain of herpes simplex virus-1 in primary rabbit kidney cell cultures; in short: as §1
Oryctolagus cuniculus [5] = organism: Oryctolagus cuniculus; assay: Antiviral activity against Vaccinia virus in primary rabbit kidney cell cultures; in short: as §1
Oryctolagus cuniculus [6] = organism: Oryctolagus cuniculus; assay: Minimum cytotoxic concentration required to cause a microscopically detectable alteration of rabbit kidney cell morphology
In short: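 Cell cultures exposed to varying compound concentrations; value is concentration required to cause microscopically detectable alteration of cell morphology.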

Oryctolagus cuniculus [7] = organism: Oryctolagus cuniculus; assay: Antiviral activity against 196 strain of herpes simplex virus-2 in primary rabbit kidney cell cultures; in short: as §1
Oryctolagus cuniculus [8] = organism: Oryctolagus cuniculus; assay: Antiviral activity against Lyons strain of herpes simplex virus-2 in primary rabbit kidney cell cultures; in short: as §1
Oryctolagus cuniculus [9] = organism: Oryctolagus cuniculus; assay: Antiviral activity against VMW 1837 strain of thymidine kinase deficient (TK-) herpes simplex virus-1 in primary rabbit kidney cell cultures; in short: as §1
Oryctolagus cuniculus [10] = organism: Oryctolagus cuniculus; assay: Antiviral activity against Vesicular stomatitis virus in primary rabbit kidney cell cultures; in short: as §1
Oryctolagus cuniculus [11] = organism: Oryctolagus cuniculus; assay: Antiviral activity against B2006 strain of thymidine kinase deficient (TK-) herpes simplex virus-1 in primary rabbit kidney cell cultures; in short: as §1
[12] = Oryctolagus cuniculus, read-out: MIC

Row | Structure (SMILES) | MIC (Oryctolagus cuniculus [1]) | MIC (Oryctolagus cuniculus [2]) | MIC (Oryctolagus cuniculus [3]) | MIC (Oryctolagus cuniculus [4]) | MIC (Oryctolagus cuniculus [5]) | MCC (Oryctolagus cuniculus [6]) | MIC (Oryctolagus cuniculus [7]) | MIC (Oryctolagus cuniculus [8]) | MIC (Oryctolagus cuniculus [9]) | MIC (Oryctolagus cuniculus [10]) | MIC (Oryctolagus cuniculus [11]) | MIC (Oryctolagus cuniculus [1]; [12]) | MIC (Oryctolagus cuniculus [2]; [12]) | MIC (Oryctolagus cuniculus [3]; [12]) | MIC (Oryctolagus cuniculus [4]; [12]) | MIC (Oryctolagus cuniculus [5]; [12])
1 | O=c1[nH]c(=O)n([C@@H]2C[C@H](CO)[C@@H](O)C2)cc1I (racemic) | 0.1 µg/mL (≈ 0.284 µM) | 20 µg/mL (≈ 56.8 µM) | 0.1 µg/mL (≈ 0.284 µM) | 0.1 µg/mL (≈ 0.284 µM) | 150 µg/mL (≈ 426 µM) |  |  |  |  |  |  |  |  |  |  | 
2 | O=c1[nH]c(=O)n([C@@H]2C[C@H](CO)[C@@H](O)C2)cc1I (stereo in doubt; (+)) | 0.07 µg/mL (≈ 0.199 µM) | 10 µg/mL (≈ 28.4 µM) | 0.07 µg/mL (≈ 0.199 µM) | 0.2 µg/mL (≈ 0.568 µM) | 40 µg/mL (≈ 114 µM) | > 400 µg/mL | > 400 µg/mL | > 400 µg/mL | > 400 µg/mL | > 400 µg/mL | > 400 µg/mL |  |  |  |  | 
3 | O=c1[nH]c(=O)n([C@@H]2C[C@H](CO)[C@@H](O)C2)cc1I (stereo in doubt; (-)) | 7 µg/mL (≈ 19.9 µM) | 70 µg/mL (≈ 199 µM) | 1 µg/mL (≈ 2.84 µM) | 20 µg/mL (≈ 56.8 µM) | >400 µg/mL |  |  |  |  |  |  |  |  |  |  | 
4 | O=c1[nH]c(=O)n([C@H]2C[C@H](O)[C@@H](CO)O2)cc1/C=C/Br [BRIVUDINE] |  |  |  |  |  | > 400 µg/mL | 70 µg/mL (≈ 210 µM) | 7 µg/mL (≈ 21 µM) | > 400 µg/mL | > 400 µg/mL | 150 µg/mL (≈ 450 µM) | 0.02 µg/mL (≈ 0.06 µM) | 2 µg/mL (≈ 6 µM) | 0.01 µg/mL (≈ 0.03 µM) | 0.025 µg/mL (≈ 0.075 µM) | 15 µg/mL (≈ 45 µM)
5 | O=c1[nH]c(=O)n([C@H]2C[C@H](O)[C@@H](CO)O2)cc1I [IDOXURIDINE] |  |  |  |  |  | > 400 µg/mL | 2 µg/mL (≈ 5.65 µM) | 1 µg/mL (≈ 2.82 µM) | > 400 µg/mL | > 400 µg/mL | > 400 µg/mL | 0.07 µg/mL (≈ 0.198 µM) | 0.4 µg/mL (≈ 1.13 µM) | 0.1 µg/mL (≈ 0.282 µM) | 0.1 µg/mL (≈ 0.282 µM) | 0.2 µg/mL (≈ 0.565 µM)
